TAAR1 antagonist = antagonists of human TAAR1. 1.5% of 360,000 active. inhibition, % at 3 µM. Q96RJ0. AID 624466. CHO RD-HGA16 TAAR1, Fluo-8 calcium fluorescence, antagonist;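 active means inhibition above a per-plate cutoff, the mean inhibition of test compounds on that plate plus 3 SD, cut at about 49% in these data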
Target sequence (Q96RJ0 whole entry, looked up): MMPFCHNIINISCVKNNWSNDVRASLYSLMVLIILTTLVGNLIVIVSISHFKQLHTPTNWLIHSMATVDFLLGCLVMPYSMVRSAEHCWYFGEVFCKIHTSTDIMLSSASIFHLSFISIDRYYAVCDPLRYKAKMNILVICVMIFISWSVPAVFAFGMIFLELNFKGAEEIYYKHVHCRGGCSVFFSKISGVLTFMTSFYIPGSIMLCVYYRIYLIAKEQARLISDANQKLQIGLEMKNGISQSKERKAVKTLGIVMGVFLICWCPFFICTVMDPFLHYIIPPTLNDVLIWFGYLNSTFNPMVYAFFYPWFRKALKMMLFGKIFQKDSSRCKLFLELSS
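Test system: hTAAR1-expressing CHO RD-HGA16 cells, Gα16-coupled; Probe or stimulus: EC80 β-phenethylamine stimulus; Compound dosing: single nominal final test compound concentration of 3 µM; Timing: 140 s kinetic read after compound, 140 s after agonist; Signal: Fluo-8 calcium-sensitive fluorescence; Measure: % inhibition of agonist calcium response; Controls: DMSO and EC80 PEA controls.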
m5-HT2A agonist = mouse HTR2A agonism via beta-arrestin recruitment; 0.66% of 360,000 active; P35363; CHO-K1 mHTR2A beta-arrestin complementation, luminescence; percent of 30 µM serotonin response; activation, % at 7.6 µM; AID 624169;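 active means activation above a run cutoff, the mean activation of all tested compounds plus 3 SD, cut at about 14% in these data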
CHRM1 agonist = human M1 muscarinic receptor agonism; CHO-K1 hM1, Fluo-8 calcium fluorescence, agonist mode; 0% DMSO, 100% acetylcholine EC100; activation, % at 3 µM; 0.33% of 360,000 active; AID 588814;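 active means activation above the run's mean compound activation plus 3 SD, cut at about 16% in these data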;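 further: peak over basal fluorescence ratio within a 140 s kinetic read after compound addition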
CHRM1 PAM = human CHRM1 positive allosteric modulation; AID 588819; 0.088% of 360,000 active; CHO-K1 hM1, Fluo-8 calcium fluorescence, ACh EC20; 0% = ACh EC20, 100% = maximal ACh; activation, % at 3 µM; in the data active means activation above about 19%, passing the limit was not always enough
M1 antag = human CHRM1 antagonism. P11229. CHO-K1 hM1, Fluo-8 calcium fluorescence, ACh EC80 antagonist. inhibition, % at 3 µM. 1.3% of 360,000 active;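 active means percent inhibition above its own plate's cutoff, namely the mean of that plate's compound wells plus 3 SD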;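 further: peak over basal fluorescence ratio during 140 s after agonist addition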
TAAR1 ag = agonists of human TAAR1. CHO RD-HGA16 TAAR1, Fluo-8 calcium fluorescence; vehicle wells 0%, saturating PEA agonist 100%. activation, % at 3 µM. Q96RJ0. 0.99% of 360,000 active;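 active means activation above the mean activation of all test compounds in the run plus 3 SD, cut at about 38% in these data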
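Signal – calcium-sensitive Fluo-8 signal, excitation 470-495, emission 515-575 nm · System – RD-HGA16 (CHO) cells co-expressing Gα16 and hTAAR1 · Incubation – 17-24 h seeding, 75 min 37 °C dye, 30 min RT · Compound dosing – 3 µM single concentration · Repeats – no replicates (n 1)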
TAAR1 ag conf = confirmation of human TAAR1 agonists | shares compounds with TAAR1 ag | CHO RD-HGA16 TAAR1, Fluo-8 calcium fluorescence; scaled: DMSO 0%, maximal phenethylamine 100% | activation, % at 3 µM | 82% of 2,400 active | AID 651783;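 active means activation above a cutoff set at the run's mean compound activation plus 3 SD, cut at about 39% in these data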
Ga16 ag counter = nonselective agonism, TAAR1 counter-screen | CHO-Ga16 parental, Fluo-8 calcium fluorescence; normalized to maximal ATP response, DMSO zero | shares compounds with TAAR1 ag | 50% of 2,400 active | AID 651787 | activation, % at 3 µM;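 active means activation above the run cutoff, the mean activation over all tested wells plus 3 SD, cut at about 12% in these data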
TAAR1 desensitize = counter-screen for human TAAR1 agonists: agonists that desensitize TAAR1. shares compounds with TAAR1 ag. CHO RD-HGA16 hTAAR1, Fluo-8 calcium, beta-PEA response inhibition. inhibition, % at 3 µM. 46% of 2,400 active;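 active means inhibition above the run cutoff, the mean inhibition of all test compounds plus 3 SD, cut at about 49% in these data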;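 further: beta-PEA stimulus applied at its EC80; loss of beta-PEA calcium signal after compound pretreatment read as receptor desensitization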
Ga16 antag count = counter-screen for TAAR1 agonists: nonselective Ga16 antagonists; shares compounds with TAAR1 ag; CHO-Ga16 ATP-induced calcium, Fluo-8 fluorescence; inhibition, % at 3 µM; 39% of 2,400 active;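 active means inhibition above the plate's mean compound inhibition plus 3 SD, computed per plate, cut at about 22% in these data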
Hits are given with their value. Most compounds without a hit are left out; they make up all but 3.9% or so of the library.

What do the screens show for `OCCCNCc1ccc(N(c2ccccc2)c2ccccc2)cc1`?
TAAR1 antagonist: inactive; m5-HT2A agonist: inactive; CHRM1 agonist: inactive; CHRM1 PAM: inactive; M1 antag: 71; TAAR1 ag: 45; TAAR1 ag conf: 73; Ga16 ag counter: 25; TAAR1 desensitize: inactive; Ga16 antag count: inactive

What do the screens show for `COc1ccc2cc(C(=O)N/N=C/c3sc4ccccc4c3O)ccc2c1`?
TAAR1 antagonist: inactive; m5-HT2A agonist: inactive; CHRM1 agonist: 33; CHRM1 PAM: inactive; M1 antag: inactive; TAAR1 ag: 108; TAAR1 ag conf: 49; Ga16 ag counter: 57; TAAR1 desensitize: inactive; Ga16 antag count: 53

Results for OCC1COC(c2ccccc2)=N1 (configuration not stated) ?
TAAR1 antagonist: inactive; TAAR1 ag: 39; TAAR1 ag conf: inactive; Ga16 ag counter: inactive; TAAR1 desensitize: inactive; Ga16 antag count: inactive

How did O=C(Nc1ccc(N2CCCCC2)cc1)c1ccc(F)cc1 do in these assays?
TAAR1 antagonist: 84.8; m5-HT2A agonist: inactive; CHRM1 agonist: inactive; CHRM1 PAM: inactive; M1 antag: inactive; TAAR1 ag: 98.4; TAAR1 ag conf: 53.0; Ga16 ag counter: 12.6; TAAR1 desensitize: inactive; Ga16 antag count: inactive

Results for CN(CC(=O)Nc1ccccc1Cl)C(=O)C1CCN(C(=O)c2ccc(F)cc2)CC1 ?
TAAR1 antagonist: inactive; m5-HT2A agonist: inactive; CHRM1 agonist: inactive; CHRM1 PAM: inactive; M1 antag: inactive; TAAR1 ag: inactive

Results for O=C(O)CCc1ccc(-c2cccs2)n1CCc1ccccc1 ?
TAAR1 antagonist: inactive; m5-HT2A agonist: inactive; CHRM1 agonist: inactive; CHRM1 PAM: inactive; M1 antag: inactive; TAAR1 ag: 62; TAAR1 ag conf: 83; Ga16 ag counter: inactive; TAAR1 desensitize: 73; Ga16 antag count: inactive

Results for COc1cc(OC)c(C(=O)OCC(=O)NCCc2ccccc2)cc1OC ?
TAAR1 antagonist: inactive; m5-HT2A agonist: inactive; CHRM1 agonist: inactive; CHRM1 PAM: inactive; M1 antag: inactive; TAAR1 ag: inactive

What do the screens show for `Cc1ccc2c(c1)c(C)c(C)n2CC(O)CN1CCCCC1C` (configuration not stated)?
TAAR1 antagonist: inactive; m5-HT2A agonist: inactive; CHRM1 agonist: inactive; CHRM1 PAM: inactive; M1 antag: inactive; TAAR1 ag: inactive

What do the screens show for `COc1ccccc1CN(C)C(=O)COC(=O)c1ccc(Cl)nc1`?
TAAR1 antagonist: inactive; m5-HT2A agonist: inactive; CHRM1 agonist: inactive; CHRM1 PAM: inactive; M1 antag: inactive; TAAR1 ag: inactive

Results for CN(C)CCNS(=O)(=O)c1ccc(N2CCc3ccccc32)c([N+](=O)[O-])c1 ?
TAAR1 antagonist: inactive; m5-HT2A agonist: inactive; CHRM1 agonist: inactive; CHRM1 PAM: inactive; M1 antag: inactive; TAAR1 ag: inactive

What do the screens show for `Cc1c(NS(=O)(=O)c2cccc(C(=O)Nc3ccccc3)c2)c(=O)n(-c2ccccc2)n1C`?
TAAR1 antagonist: inactive; m5-HT2A agonist: inactive; CHRM1 agonist: inactive; CHRM1 PAM: inactive; M1 antag: inactive; TAAR1 ag: inactive

Results for O=C(NCCc1cccc(F)c1)[C@@H]1CSC2c3ccccc3C(=O)N21 (some centres not stated) ?
TAAR1 antagonist: inactive; m5-HT2A agonist: inactive; CHRM1 agonist: inactive; CHRM1 PAM: inactive; M1 antag: inactive; TAAR1 ag: 54; TAAR1 ag conf: 77; Ga16 ag counter: inactive; TAAR1 desensitize: inactive; Ga16 antag count: inactive

How did Cc1ccc(C(=O)O/N=C(\N)Cc2cccc3ccccc23)cc1 do in these assays?
TAAR1 antagonist: inactive; m5-HT2A agonist: inactive; CHRM1 agonist: inactive; CHRM1 PAM: inactive; M1 antag: inactive; TAAR1 ag: 57; TAAR1 ag conf: 52; Ga16 ag counter: inactive; TAAR1 desensitize: inactive; Ga16 antag count: inactive

Results for O=C(CNC(=O)c1ccccc1Cl)N/N=C/C=C/c1ccccc1 ?
m5-HT2A agonist: inactive; CHRM1 agonist: inactive; CHRM1 PAM: inactive; M1 antag: inactive; Ga16 ag counter: inactive; Ga16 antag count: inactive

How did Cc1cc(C)c(O)c(NC(=S)NC(=O)Cc2ccccc2)c1 do in these assays?
TAAR1 antagonist: 72.0; m5-HT2A agonist: inactive; CHRM1 agonist: 18.9; CHRM1 PAM: inactive; M1 antag: inactive; TAAR1 ag: 95.4; TAAR1 ag conf: 85.0; Ga16 ag counter: 47.7; TAAR1 desensitize: 54.1; Ga16 antag count: 36.8

Results for CCCCCc1c(-c2ccccc2)ncn1CCc1ccccc1OC ?
TAAR1 antagonist: inactive; m5-HT2A agonist: inactive; TAAR1 ag: inactive

What do the screens show for `COC(=O)[C@@H]1Cc2c([nH]c3ccccc23)C(C)(C)N1C(=O)CCl`?
TAAR1 antagonist: inactive; m5-HT2A agonist: inactive; CHRM1 agonist: inactive; CHRM1 PAM: inactive; M1 antag: inactive; TAAR1 ag: inactive

What do the screens show for `CCCN(C(=O)CSCc1ccc(C)cc1)c1c(N)n(Cc2ccccc2)c(=O)[nH]c1=O`?
TAAR1 antagonist: inactive; m5-HT2A agonist: inactive; CHRM1 agonist: inactive; CHRM1 PAM: inactive; M1 antag: inactive; TAAR1 ag: inactive

Results for O=C(O)c1ccc(N/N=C/C=C/c2ccccc2)cc1 ?
TAAR1 antagonist: inactive; m5-HT2A agonist: inactive; CHRM1 agonist: inactive; CHRM1 PAM: inactive; M1 antag: inactive; TAAR1 ag: 57; TAAR1 ag conf: inactive; Ga16 ag counter: 12; TAAR1 desensitize: inactive; Ga16 antag count: inactive

What do the screens show for `CN(C)c1ccc(C=C2SC(=S)NC2=O)cc1`?
TAAR1 antagonist: 56.8; m5-HT2A agonist: inactive; CHRM1 agonist: inactive; CHRM1 PAM: inactive; M1 antag: inactive; TAAR1 ag: 69.2; TAAR1 ag conf: 56.6; Ga16 ag counter: 84.6; TAAR1 desensitize: 69.4; Ga16 antag count: 78.1
